Results on eleven compounds are retold here after ChEMBL document CHEMBL1124586, “Carbohydrate biguanides as potential hypoglycemic agents” (1989).

Holding throughout (assay type): functional
In assay [1] the test system is Rattus norvegicus. In words: Rise in the blood glucose level after 0 min following 100 mg/kg oral dose in fasted nondiabetic rats. In short, it runs like this:
(§1)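 Rats fasted 18 h, dosed orally (0.5% w/v methylcellulose suspension or aqueous solution; controls got the same vehicle) 60 min before an oral glucose load of 1.0 g/kg. Tail-vein blood was taken just before (0 min) and 30 min after glucose. Whole blood was deproteinized with Ba(OH)2/ZnSO4 and glucose read by glucose oxidase. Values are mean ± SEM, n rats per group.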

Assay [2] concerns Rattus norvegicus. Kind of assay: Rise in the blood glucose level after 30 min following 100 mg/kg oral dose in fasted nondiabetic rats. The procedure, abridged:
as §1

For assay [3], the system named is Rattus norvegicus. In words: Rise in the glucose level 100 mg/kg oral dose in fasted nondiabetic rats. The procedure, abridged: (§2)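 Fasted rats (18 h) were given oral drug or vehicle 60 min before 1.0 g/kg oral glucose, with glucose-oxidase readings on tail blood at 0 and 30 min. The change from 0 min was corrected by subtracting the change in vehicle rats given no glucose. Groups were compared with vehicle by ANOVA/Dunnett (p ≤ 0.05). % inhibition = 100(ΔGV − ΔGD)/ΔGV.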

Assay [4] relates to Rattus norvegicus. Kind of assay: Percent inhibition of glucose rise, following 100 mg/kg oral dose in fasted nondiabetic rats. In short, it runs like this: (§3)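 Rats fasted 18 h were dosed orally around 9 a.m. with drug or vehicle (0.5% w/v methylcellulose suspension or aqueous solution), dosed on salt-free basis by mean group body weight, 60 min before oral glucose 1.0 g/kg. Tail-vein blood at 0 and 30 min, glucose oxidase on deproteinized whole blood. Rise corrected for no-glucose vehicle rats; %inhibition = 100(ΔGV−ΔGD)/ΔGV; mean ± SEM.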

In assay [5] the test system is Rattus norvegicus. In words: Rise in the blood glucose level after 0 min following 200 mg/kg oral dose in fasted nondiabetic rats. In short, it runs like this: as §1
Assay [6] relates to Rattus norvegicus. Kind of assay: Percent inhibition of glucose rise, following 200 mg/kg oral dose in fasted nondiabetic rats. The procedure, abridged: as §3
Assay [7] concerns Rattus norvegicus. Kind of assay: Rise in the blood glucose level after 30 min following 200 mg/kg oral dose in fasted nondiabetic rats. The procedure, abridged:
as §1

The subject of assay [8] is Rattus norvegicus. In words: Rise in the blood glucose level at 100 mg/kg oral dose in fasted nondiabetic rats. In short, it runs like this: as §2
The test system of assay [9] is Rattus norvegicus. Kind of assay: Rise in the blood glucose level at 200 mg/kg oral dose in fasted nondiabetic rats. In short, it runs like this:
as §2

In assay [10] the test system is Rattus norvegicus. In words: Rise in the blood glucose level after 0 min following 10 mg/kg oral dose in fasted nondiabetic rats. The procedure, abridged:
as §1

The test system of assay [11] is Rattus norvegicus. Kind of assay: Rise in the blood glucose level after 0 min following 150 mg/kg oral dose in fasted nondiabetic rats. In short, it runs like this: as §1
Assay [12] deals with Rattus norvegicus. In words: Percent inhibition of glucose rise, following 10 mg/kg oral dose in fasted nondiabetic rats. The procedure, abridged:
as §3

In assay [13] the test system is Rattus norvegicus. In words: Percent inhibition of glucose rise, following 150 mg/kg oral dose in fasted nondiabetic rats. In short, it runs like this: as §3
The subject of assay [14] is Rattus norvegicus. Kind of assay: Percent inhibition of glucose rise, following 300 mg/kg oral dose in fasted nondiabetic rats. The procedure, abridged:
as §3

Assay [15] deals with Rattus norvegicus. Kind of assay: Percent inhibition of glucose rise, following 50 mg/kg oral dose in fasted nondiabetic rats. The procedure, abridged: as §3
In assay [16] the test system is Rattus norvegicus. Kind of assay: Rise in the blood glucose level after 0 min following 300 mg/kg oral dose in fasted nondiabetic rats. In short, it runs like this:
as §1

For assay [17], the system named is Rattus norvegicus. Kind of assay: Rise in the blood glucose level after 0 min following 50 mg/kg oral dose in fasted nondiabetic rats. In short, it runs like this:
as §1

Assay [18] deals with Rattus norvegicus. In words: Rise in the blood glucose level after 30 min following 10 mg/kg oral dose in fasted nondiabetic rats. In short, it runs like this:
as §1

The subject of assay [19] is Rattus norvegicus. In words: Rise in the blood glucose level after 30 min following 150 mg/kg oral dose in fasted nondiabetic rats. In short, it runs like this:
as §1

The test system of assay [20] is Rattus norvegicus. Kind of assay: Rise in the blood glucose level after 30 min following 300 mg/kg oral dose in fasted nondiabetic rats. The procedure, abridged:
as §1

The subject of assay [21] is Rattus norvegicus. Kind of assay: Rise in the blood glucose level after 30 min following 50 mg/kg oral dose in fasted nondiabetic rats. In short, it runs like this:
as §1

Assay [22] relates to Rattus norvegicus. In words: Rise in the blood glucose level at 10 mg/kg oral dose in fasted nondiabetic rats. The procedure, abridged:
as §2

The test system of assay [23] is Rattus norvegicus. In words: Rise in the blood glucose level at 150 mg/kg oral dose in fasted nondiabetic rats. The procedure, abridged: as §2
In assay [24] the test system is Rattus norvegicus. Kind of assay: Rise in the blood glucose level at 300 mg/kg oral dose in fasted nondiabetic rats. In short, it runs like this: as §2
Assay [25] relates to Rattus norvegicus. In words: Rise in the blood glucose level at 50 mg/kg oral dose in fasted nondiabetic rats. The procedure, abridged:
as §2

Consider `N=C(N)/N=C(\N)NCC1OC(O)[C@H](O)C(O)C1O` (some centres undefined), for which the Glucose rise is 68 mg/dL in the assay on Rattus norvegicus [1], 145 mg/dL in the assay with Rattus norvegicus [2] and 77 mg/dL in the assay on Rattus norvegicus [3]. For the same compound, in the assay with Rattus norvegicus [4], the inhibition in vivo at 100 mg/kg is -14%.
Take `COC1OC(C/N=C(/N)N=C(N)N)[C@@H](OCc2ccccc2)C(OCc2ccccc2)[C@H]1OCc1ccccc1` (some centres undefined): the results for the Glucose rise in the assay with Rattus norvegicus [1], in the assay with Rattus norvegicus [2] and with Rattus norvegicus [3] were 82 mg/dL, 123 mg/dL and 41 mg/dL, respectively. Further, the inhibition in vivo at 100 mg/kg in the assay with Rattus norvegicus [4] is 47%.
Taken in the same sequence, the figures for `CC1(C)O[C@@H]2CO[C@@]3(C/N=C(/N)N=C(N)N)OC(C)(C)OC3[C@@H]2O1` (some centres undefined) were 67 mg/dL, 152 mg/dL, 85 mg/dL and -29%.
Consider `N=C(N)/N=C(\NCCc1ccccc1)NC1OC(CO)[C@@H](O)C(O)[C@H]1O` (some centres undefined), for which the Glucose rise with Rattus norvegicus [1] amounted to 74 mg/dL; with Rattus norvegicus [2] it was 137 mg/dL; in the assay on Rattus norvegicus [3], 63 mg/dL. For the same compound, the inhibition in vivo at 100 mg/kg in the assay on Rattus norvegicus [4] amounted to 9%.
`CO[C@H]1OC(CNC(=N)NC(=N)N)[C@@H](O)C(O)[C@H]1O` (some centres undefined): the Glucose rise in the assay with Rattus norvegicus [1] amounted to 72 mg/dL; in the assay on Rattus norvegicus [2] it was 133 mg/dL; in the assay on Rattus norvegicus [3], 61 mg/dL. Moreover, the inhibition in vivo at 100 mg/kg with Rattus norvegicus [4] was found to be 12%.
As for `N=C(N)/N=C(\N)NCCC1OC(CO)[C@@H](O)C1O` (some centres undefined), the Glucose rise in the assay with Rattus norvegicus [1] was determined as 74 mg/dL; in the assay on Rattus norvegicus [2], 127 mg/dL; in the assay with Rattus norvegicus [3] it was 53 mg/dL. For the same compound, the inhibition in vivo at 100 mg/kg with Rattus norvegicus [4] came out at 26%.
Turning to `N=C(N)/N=C(\S)NC1OC(CO)[C@@H](O)C(O)[C@H]1O` (some centres undefined), the Glucose rise stood at 76 mg/dL in the assay with Rattus norvegicus [1], 139 mg/dL with Rattus norvegicus [2] and 63 mg/dL in the assay on Rattus norvegicus [3]. In the assay on Rattus norvegicus [4], the inhibition in vivo at 100 mg/kg was 9%.
Consider `CC1(C)OC2C(C/N=C(\N)N=C(N)N)O[C@@H]3OC(C)(C)O[C@@H]3C2O1` (some centres undefined), for which the Glucose rise in the assay on Rattus norvegicus [1] is 67 mg/dL; in the assay with Rattus norvegicus [2], 141 mg/dL; in the assay on Rattus norvegicus [3], 74 mg/dL. Also, the inhibition in vivo at 100 mg/kg in the assay on Rattus norvegicus [4] is -12%.
As to `CC1(C)O[C@H]2OC3C(OC(C)(C)O[C@@H]3C/N=C(\N)N=C(N)N)[C@H]2O1` (some centres undefined), the Glucose rise in the assay with Rattus norvegicus [1] was 78 mg/dL; in the assay with Rattus norvegicus [5], 78 mg/dL; in the assay on Rattus norvegicus [2] it was 118 mg/dL; in the assay with Rattus norvegicus [7], 121 mg/dL; with Rattus norvegicus [8], 40 mg/dL; in the assay on Rattus norvegicus [9] it was 43 mg/dL. Also, the inhibition in vivo at 200 mg/kg with Rattus norvegicus [6] worked out at 45%. Also, in the assay with Rattus norvegicus [4], the inhibition in vivo at 100 mg/kg came to 48%.
As for `CN(C)C(=N)NC(=N)N` [METFORMIN], the Glucose rise worked out at 68 mg/dL in the assay with Rattus norvegicus [1], 113 mg/dL in the assay with Rattus norvegicus [2] and 45 mg/dL in the assay on Rattus norvegicus [3]. Further, the inhibition in vivo at 100 mg/kg with Rattus norvegicus [4] stood at 41%.
Take `N=C(N)NC(=N)NCCc1ccccc1` [PHENFORMIN]: the Glucose rise in the assay on Rattus norvegicus [10] worked out at 61 mg/dL; in the assay with Rattus norvegicus [1], 70 mg/dL; in the assay on Rattus norvegicus [11], 58 mg/dL; in the assay with Rattus norvegicus [16] it was 70 mg/dL; in the assay with Rattus norvegicus [17], 63 mg/dL; in the assay with Rattus norvegicus [18], 129 mg/dL. Further, the Glucose rise was determined as 101 mg/dL in the assay with Rattus norvegicus [2]; 84 mg/dL in the assay with Rattus norvegicus [19]; 21 mg/dL in the assay with Rattus norvegicus [20]; 98 mg/dL with Rattus norvegicus [21]; 68 mg/dL in the assay on Rattus norvegicus [22]; 31 mg/dL in the assay with Rattus norvegicus [8]. Besides, the Glucose rise is 26 mg/dL with Rattus norvegicus [23], 21 mg/dL in the assay on Rattus norvegicus [24] and 35 mg/dL in the assay on Rattus norvegicus [25]. The inhibition in vivo at 10 mg/kg in the assay on Rattus norvegicus [12] is 0%. The inhibition in vivo at 150 mg/kg with Rattus norvegicus [13] was found to be 71%. Further, the inhibition in vivo at 300 mg/kg in the assay on Rattus norvegicus [14] stood at 81%. The inhibition in vivo at 50 mg/kg with Rattus norvegicus [15] is 57%. In addition, the inhibition in vivo at 100 mg/kg in the assay with Rattus norvegicus [4] amounted to 64%.

The inhibition in vivo is the relative decrease from the control value, in per cent.
